Source: article PMC3823501 (Cancer research, 2013)
Read-outs that look alike come from different tables or passages of the source.

Experiments:
[1] = patients; cited from earlier work
KB-HURs cells [2] = conditions: cited from earlier work
[3] = biological target: T1, immobilized full-length hRRM2 (Homo sapiens, UniProt P31350); test: Surface plasmon resonance, immobilized full-length hRRM2; format: binding; conditions: 0.0 – 50.0 µM compound
T1 sequence (P31350 1-389): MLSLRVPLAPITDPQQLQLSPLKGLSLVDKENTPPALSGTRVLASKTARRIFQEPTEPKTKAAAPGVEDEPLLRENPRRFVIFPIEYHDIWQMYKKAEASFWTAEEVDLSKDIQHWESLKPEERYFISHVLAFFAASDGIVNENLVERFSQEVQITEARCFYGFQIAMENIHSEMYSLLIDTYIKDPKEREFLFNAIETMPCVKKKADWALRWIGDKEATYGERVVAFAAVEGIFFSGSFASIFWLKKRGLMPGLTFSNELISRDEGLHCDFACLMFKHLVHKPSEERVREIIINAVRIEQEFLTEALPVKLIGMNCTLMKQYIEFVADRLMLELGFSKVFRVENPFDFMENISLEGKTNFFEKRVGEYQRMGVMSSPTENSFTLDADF
Summary of the method: (§1)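 Surface plasmon resonance on a Biacore […], with full-length or C-terminally truncated hRRM2 immobilised on CM4 sensor chips. Test compound was injected at 0.0–50.0 µM and binding was read from sensorgrams.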

KB cells [4] = test: Cell cycle and apoptosis by flow cytometry, KB cells; format: cell-based, human
Summary of the method: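 After 48 h of treatment, KB cells were analysed on a FACScalibur flow cytometer. Propidium iodide staining gave cell-cycle distribution and Annexin V signal gave apoptosis.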

KB-Gem cells [5] = test: 72 h viability assay, gemcitabine-resistant KB clone; format: cell-based; conditions: Homo sapiens, read-out: IC50, toxicity assay
Summary of the method: (§2)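 72 h MTS viability test (CellTiter 96 AQueous) on 10 replicate wells per condition, following the kit instructions. IC50 is the concentration that lowers viability to 50% of the DMSO control. KB cells were grown in RPMI 1640 with 10% FBS and 1% penicillin-streptomycin at 37°C in humidified 5% CO2. KB-HURs and KB-Gem are KB-derived resistant clones.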

KB-HURs cells [6] = test: 72 h viability assay, HU-resistant KB clone; format: cell-based, human
Summary of the method: as §2

[7] = system: hRRM2 protein level in KB cells; test: Western blot of hRRM2 protein level, KB cells; format: cell-based, human; conditions: 20 µM
Summary of the method: (§3)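 KB and TOV-112D cells were treated with 20 µM test compound for a series of times. Lysates were western blotted for hRRM2, with β-actin as loading control.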

[8] = system: dNTP pools in MOLT-4 tumor xenografts; test: Intratumoral dNTP pools of MOLT-4 tumor xenografts; format: in vivo, mouse; conditions: MOLT-4 xenografts, treated vs. control
TOV-112D tumor xenograft = TOV-112D tumor xenograft in mice; format: in vivo, mouse; conditions: 200, 300, or 400 mg/kg/day oral, 7 days
Summary of the method: (§4)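 Female NSG (NOD/SCID/IL2Rgamma null) mice, 8–10 weeks old, received 5×10^6 MOLT-4 or TOV-112D cells subcutaneously in the right flank. Tumour volume was taken as 0.5×l×w2. Once tumours reached about 70 mm3, test compound in 30% solutol was given daily by gavage on a one- or two-dose schedule. Mice were sacrificed on day 28 after implantation; 4 animals/group, mean ± SD.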

recombinant hRRM2/hRRM1 = biological target: T2, recombinant hRRM2/hRRM1 (Homo sapiens, UniProt P31350); test: [3H] CDP reduction assay, recombinant hRRM2/hRRM1; format: biochemical
T2 sequence (P31350 1-389): T1 sequence (P31350 1-389)

Tolerability in mice = format: in vivo; conditions: up to a daily dose of 500 mg/kg
KBHURs cells = test: Real-time cell proliferation; format: cell-based, human; conditions: COH29 2–250 µM
Summary of the method: (§5)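 Cell proliferation was followed by real-time electronic cell sensing (RT-CES, W200 16X) with 2,500 cells seeded per well. From 24 h after seeding, the cell index was recorded every half hour for 120 hours. Quadruplicate samples were used, and traces show the mean of 4 replicates.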

KB-Gem cells [9] = test: Real-time cell proliferation; format: cell-based, human; conditions: COH29 2–250 µM
[10] = Pharmacokinetics in mice, HPLC-MS/MS of plasma; format: in vivo, mouse
Summary of the method: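 Mice received 800 mg/kg test compound orally or intravenously. Plasma levels were measured by HPLC-tandem mass spectrometry (Agilent 1100 capillary LC with triple-quadrupole MS). Oral bioavailability was derived by comparison with the intravenous route.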

NHDF cells = test: 72 h viability assay, normal dermal fibroblasts; format: cell-based; conditions: Homo sapiens, read-out: IC50, viability
RRM1-RRM2 interaction = biological target: T3, RRM1-RRM2 interaction (Homo sapiens, UniProt P31350); format: binding
T3 sequence (P31350 1-389): T1 sequence (P31350 1-389)
Summary of the method: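 Surface plasmon resonance on a Biacore […] with hRRM2 immobilised on a CM4 chip. hRRM1 (0–1 µM) binding was first confirmed and a KD derived. A fixed 0.5 µM hRRM1 was then co-injected with test compound at 0–50 µM, and sensorgrams were read.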

[11] = biological target: T4, RNR in MOLT-4 tumor xenografts (Homo sapiens, UniProt P31350); test: RNR activity in extracts of MOLT-4 tumor xenografts; format: in vivo, mouse; conditions: mice treated for 12 days, 100 mg/kg
T4 sequence (P31350 1-389): T1 sequence (P31350 1-389)
Summary of the method: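 RNR activity was measured in extracts of subcutaneous MOLT-4 xenografts from NSG mice dosed orally for 12 days with vehicle (solutol-15) or 100 mg/kg test compound.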

KB cells [12] = test: Real-time cell proliferation; format: cell-based, human; conditions: 20 µM COH29, 20 µM Gem or 1 mM HU
Summary of the method: as §5

MOLT-4 tumor xenograft = MOLT-4 tumor xenograft in mice; format: in vivo, mouse; conditions: twice-daily oral dosing 50 mg/kg and 100 mg/kg, Day 12
Summary of the method: as §4

[13] = biological target: T5, endogenously expressed RNR in KB cells (Homo sapiens, UniProt P31350); test: RNR activity in cell lysates of KB cells; format: cell-based; conditions: 24 h incubation, 10 µM
T5 sequence (P31350 1-389): T1 sequence (P31350 1-389)

[14] = biological target: T6, C-terminal truncated hRRM2 (Homo sapiens, UniProt P31350); test: Surface plasmon resonance, C-terminal truncated hRRM2; format: binding; conditions: 0.0 – 50.0 µM compound
T6 sequence (P31350 1-348 limits assumed): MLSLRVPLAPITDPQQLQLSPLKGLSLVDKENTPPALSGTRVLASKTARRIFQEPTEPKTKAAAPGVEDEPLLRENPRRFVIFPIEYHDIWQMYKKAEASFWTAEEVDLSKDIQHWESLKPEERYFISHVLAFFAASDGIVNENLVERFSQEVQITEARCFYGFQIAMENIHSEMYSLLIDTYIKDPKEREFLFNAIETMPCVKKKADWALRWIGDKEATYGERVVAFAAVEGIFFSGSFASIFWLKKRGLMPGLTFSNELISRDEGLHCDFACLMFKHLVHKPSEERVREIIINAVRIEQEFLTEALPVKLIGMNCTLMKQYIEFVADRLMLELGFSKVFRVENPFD
Summary of the method: as §1

[15] = system: NCI broad panel of 60 human cancer cell lines; test: NCI 60 human cancer cell line panel, MTT cytotoxicity; format: cell-based; conditions: 10 µM
[16] = system: hRRM2 protein level in TOV-112D cells; test: Western blot of hRRM2 protein level, TOV-112D cells; format: cell-based, human; conditions: 20 µM
Summary of the method: as §3

KB cells [17] = test: 72 h MTS viability assay, KB cells; format: cell-based, human
Summary of the method: as §2

[18] = system: dNTP pools in MOLT-4 cells; test: dNTP pools in MOLT-4 cells; format: cell-based, human; conditions: 10 µM, by 24 h
Summary of the method: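 MOLT-4 cells were exposed to 10 µM test compound or left untreated (control). dATP, dCTP and dGTP levels were measured after 4, 8 and 24 h.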

[19] = female, Balb/c nude, mouse, plasma, po, 800 mg/kg
[20] = Homo sapiens, KB, read-out: IC50, cell proliferation/viability

Question: With `NC(=S)NN=Cc1ncccc1N` [3-AP, 3-aminopyridine-2-carboxaldehyde thiosemicarbazone] as the molecule, how does the “toxicities reported from the phase I trial” value [1] read?
Answer: The value was “hypoxia, respiratory distress, and methemoglobulinemia”.

Question: And the “activity in KBHURs” value (KB-HURs cells [2])?
Answer: Its value is “active”.

Question: For `O=C(Nc1nc(-c2ccc(O)c(O)c2)c(-c2ccccc2)s1)c1ccc(O)c(O)c1` [COH29, N-(4–(3,4-dihydroxyphenyl)-5-phenylthiazol-2-yl)-3,4-dihydroxybenzamide], which “interaction with immobilized full-length hRRM2 (sensorgram)” value [3] is on record?
Answer: The value was “dose-dependent interaction”.

Question: And the apoptosis (KB cells [4])?
Answer: Its apoptosis is “underwent apoptosis”.

Question: And the cell cycle distribution (KB cells [4]; 48 h treatment)?
Answer: The cell cycle distribution was “arrested at S-phase”.

Question: What about the IC50 (KB-Gem cells [5]) of the same molecule?
Answer: The IC50 was 8 µM.

Question: What about the IC50 (KB-HURs cells [6]; Homo sapiens, read-out: IC50, toxicity assay) of the same molecule?
Answer: The IC50 was 8 µM.

Question: What about the hRRM2 protein level [7] of the same molecule?
Answer: The hRRM2 protein level was “unaffected”.

Question: And the “intratumoral dNTP pools” value [8]?
Answer: The value was “decreased”.

Question: What about the “TOV-112D tumor xenograft growth” value (TOV-112D tumor xenograft) of the same molecule?
Answer: Its value is “dose-dependent inhibition”.

Question: What about the IC50 (recombinant hRRM2/hRRM1) of the same molecule?
Answer: The IC50 was 16 µM.

Question: What about the “tolerability, side effects” value (Tolerability in mice) of the same molecule?
Answer: The value was “no appreciable side effects”.

Question: And the “real-time growth of KBHURs” value (KBHURs cells)?
Answer: Its value is “remained sensitive”.

Question: What about the “real-time growth of KB-Gem” value (KB-Gem cells [9]) of the same molecule?
Answer: Its value is “cytotoxic activity is strong and is unaffected by Gem resistance”.

Question: And the peak plasma concentration ([10]; PO 800 mg/kg in 30% solutol, female Balb/c nude mice)?
Answer: Its peak plasma concentration is 10 µM.

Question: What about the Tmax [10, 19] of the same molecule?
Answer: Its Tmax is 30 min.

Question: What about the concentration at 24 h [10, 19] of the same molecule?
Answer: Its concentration at 24 h is about 200 nM.

Question: What about the IC50 (NHDF cells) of the same molecule?
Answer: Its IC50 is 82 µM.

Question: What about the “effect on RRM1-RRM2 binding” value (RRM1-RRM2 interaction; 0.5 µM RRM1, 0 – 50 µM compound) of the same molecule?
Answer: The value was “interfered with RRM1-RRM2 binding in a dose-dependent manner”.

Question: And the “effect on RRM1-RRM2 interaction at low dose” value (RRM1-RRM2 interaction; 12.5 µM compound, 0.5 µM RRM1)?
Answer: The value was “enhanced RRM1-RRM2 interaction”.

Question: And the “effect on RRM1-RRM2 complex at higher dose” value (RRM1-RRM2 interaction; > 25µM compound, 0.5 µM RRM1)?
Answer: The value was “disrupted the complex”.

Question: And the “RNR activity in extracts of MOLT-4 tumor xenografts” value [11]?
Answer: The value was “dramatically lower”.

Question: What about the “real-time KB cell growth after addition at 24 h” value (KB cells [12]) of the same molecule?
Answer: The value was “essentially halted”.

Question: What about the “MOLT-4 tumor xenograft growth” value (MOLT-4 tumor xenograft) of the same molecule?
Answer: Its value is “dose-dependent inhibition”.

Question: What about the “decrease of endogenously expressed RNR activity” value [13] of the same molecule?
Answer: Its value is “approximately 50%”.

Question: What about the “binding after removal of 41 C-terminal amino acids from hRRM2” value [14] of the same molecule?
Answer: Its value is “greatly decreased”.

Question: What about the “cytotoxicity in NCI 60 panel” value [15] of the same molecule?
Answer: Its value is “Impressive inhibition of most of the cancer cell lines”.

Question: And the hRRM2 protein level [16]?
Answer: Its hRRM2 protein level is “unaffected”.

Question: And the IC50 (KB cells [17]; [20])?
Answer: The IC50 was 8 µM.

Question: What about the “levels of dATP, dCTP and dGTP” value [18] of the same molecule?
Answer: Its value is “all pools were greatly decreased”.

Question: What does the source list for `Nc1ccn([C@@H]2O[C@H](CO)[C@@H](O)C2(F)F)c(=O)n1` [Gem, gemcitabine]?
Answer: IC50 (KB-Gem cells [5]): 1000 µM; real-time KB cell growth after addition at 24 h (KB cells [12]): cell growth continued; IC50 (KB cells [17]; [20]): 9 µM

Question: What does the source list for `NC(=O)NO` [HU, hydroxyurea]?
Answer: IC50 (KB-HURs cells [6]; read-out: IC50, toxicity assay, KB-HURs): 320 µM; real-time KB cell growth after addition at 24 h (KB cells [12]): cell growth continued; IC50 (KB cells [17]; read-out: IC50, cell proliferation/viability, KB cells): 180 µM
